These results are taken from ChEMBL document CHEMBL3259714, “Pyrazolo[4,3-e][1,2,4]triazine sulfonamides as carbonic anhydrase inhibitors with antitumor activity” (Bioorg Med Chem, 2014).

For experiment [1], the system named is MCF7. As to the kind of experiment: Cytostatic activity against human MCF7 cells assessed as inhibition of DNA synthesis after 24 hrs by [3H]thymidine incorporation assay. The format is functional, cell-based. The method, boiled down:
(§1)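 Cells kept in DMEM with 10% FBS and penicillin/streptomycin at 37 °C. Seeded in 6-well plates and grown to about 80% confluency, in DMEM without phenol red with 10% CPSR1. Exposed to a range of concentrations plus 0.5 μCi [³H]-thymidine for 24 h at 37 °C. Cells trypsinized and washed with cold PBS until wash dpm matched the reagent control. Uptake counted by liquid scintillation as dpm/well. IC50 is mean ± S.D. of four independent experiments.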

Experiment [2] has as its target Carbonic anhydrase 12 (Homo sapiens, UniProt O43570). The experiment is described as follows: Inhibition of human carbonic anhydrase 12-mediated CO2 hydration preincubated for 15 mins by stopped-flow assay.
The subject of experiment [3] is MDA-MB-231. The experiment is described as follows: Cytostatic activity against human MDA-MB-231 cells assessed as inhibition of DNA synthesis after 24 hrs by [3H]thymidine incorporation assay. It counts as functional, cell-based. An outline of the steps:
as §1
On the technique in general: Dividing cells build labelled thymidine or BrdU into new DNA.

In experiment [4] the target is Carbonic anhydrase 9 (Homo sapiens, UniProt Q16790). The experiment is described as follows: Inhibition of human carbonic anhydrase 9-mediated CO2 hydration preincubated for 15 mins by stopped-flow assay.
Experiment [5] has as its system MCF7. The experiment is described as follows: Inhibition of collagen synthesis in human MCF7 cells assessed as 5-[3H]-proline incorporation into proteins susceptible to action of bacterial collagenase after 24 hrs. The format is functional, cell-based. An outline of the steps: (§2)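 Cells labelled 24 h in growth medium with 5-[³H]proline (5 μCi/mL, 28 Ci/mmol) at a range of compound concentrations. Collagen share of incorporated label found by digesting proteins with purified Clostridium histolyticum collagenase (Peterkofsky method). Cell and medium fractions combined. IC50 is the mean ± S.D. of three independent experiments run in duplicate.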

Experiment [6] concerns the target Carbonic anhydrase 2 (Homo sapiens, UniProt P00918). The experiment is described as follows: Inhibition of human carbonic anhydrase 2-mediated CO2 hydration preincubated for 15 mins by stopped-flow assay.
Experiment [7] has as its system MDA-MB-231. The experiment is described as follows: Inhibition of collagen synthesis in human MDA-MB-231 cells assessed as 5-[3H]-proline incorporation into proteins susceptible to action of bacterial collagenase after 24 hrs. It counts as functional, cell-based. An outline of the steps:
as §2

Experiment [8] deals with Carbonic anhydrase 1 (Homo sapiens, UniProt P00915). As to the kind of experiment: Inhibition of human carbonic anhydrase 1-mediated CO2 hydration preincubated for 15 mins by stopped-flow assay.
Carbonic anhydrase 1, sequence (P00915 whole entry): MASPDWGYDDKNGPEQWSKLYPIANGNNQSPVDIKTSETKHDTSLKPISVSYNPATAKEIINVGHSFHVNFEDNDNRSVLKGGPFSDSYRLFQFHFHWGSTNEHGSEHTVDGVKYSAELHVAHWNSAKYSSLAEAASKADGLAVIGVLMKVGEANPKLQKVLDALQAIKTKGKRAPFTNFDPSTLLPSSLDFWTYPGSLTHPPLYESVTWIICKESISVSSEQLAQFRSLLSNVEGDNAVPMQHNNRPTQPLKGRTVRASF

Carbonic anhydrase 12, sequence (O43570 whole entry): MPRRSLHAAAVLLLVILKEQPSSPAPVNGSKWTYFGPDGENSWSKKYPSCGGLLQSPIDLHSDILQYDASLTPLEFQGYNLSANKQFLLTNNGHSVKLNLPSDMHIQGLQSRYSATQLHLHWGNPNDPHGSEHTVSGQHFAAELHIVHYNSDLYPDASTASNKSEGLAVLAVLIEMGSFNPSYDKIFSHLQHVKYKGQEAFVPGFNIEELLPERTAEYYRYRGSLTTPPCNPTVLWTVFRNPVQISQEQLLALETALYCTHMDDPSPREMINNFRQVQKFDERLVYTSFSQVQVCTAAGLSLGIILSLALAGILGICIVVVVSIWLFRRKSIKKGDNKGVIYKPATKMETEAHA

What is called Ki is a measure of affinity in units of concentration, obtained from inhibition or displacement. Higher therefore signals weaker binding. Broadly, the IC50 is the concentration that gives 50% inhibition. Turning to `Cc1nn(C)c2nnc(Nc3ccc(S(=O)(=O)N4CCCNCC4)cc3)nc12`, the inhibition result in experiment [1] and in experiment [3] was “Dose-dependent effect” each time. Also, the inhibition constant (Ki) in experiment [2] is 0.0059 µM; in experiment [4], greater than 50 µM; in experiment [6] it was 0.918 µM; in experiment [8] it was greater than 50 µM. Moreover, the IC50 in experiment [5] was 133 µM; in experiment [7] it was 135 µM.

`Cc1nn(C)c2nnc(Nc3ccc(S(=O)(=O)N4CCNCC4)cc3)nc12`: the inhibition result in experiment [1] and in experiment [3] was “Dose-dependent effect” throughout. The Ki is 0.0057 µM in experiment [2], greater than 50 µM in experiment [4], 0.703 µM in experiment [6] and greater than 50 µM in experiment [8]. The IC50 in experiment [5] was determined as 175 µM; in experiment [7] it was 180 µM.

Consider `Cc1nn(C)c2nnc(Nc3ccc(S(=O)(=O)N4CCCCC4)cc3)nc12`, for which the inhibition entry in experiment [1] and in experiment [3] was “Dose-dependent effect” in each case. Besides, the Ki was 0.0062 µM in experiment [2], greater than 50 µM in experiment [4], 0.492 µM in experiment [6] and greater than 50 µM in experiment [8]. Moreover, the concentration for half-maximal inhibition (IC50) came out at 163 µM in experiment [5] and 145 µM in experiment [7].

In the case of `Cc1nn(C)c2nnc(Nc3ccc(S(=O)(=O)N4CCCC4)cc3)nc12`, the inhibition entry in experiment [1] and in experiment [3] was “Dose-dependent effect” throughout. The inhibition constant Ki in experiment [2] is 0.0081 µM; in experiment [4] it was 0.652 µM; in experiment [6], 0.0063 µM; in experiment [8], greater than 50 µM. For the same compound, the half-maximal inhibitory concentration (IC50) in experiment [5] and in experiment [7] was greater than 200 µM in each case.
